Screening data as filed in PubChem.
HSF1 activator: increases HSF-1 driven luciferase reporter signal; NIH3T3-HGL HSF-1 luciferase reporter, MG132, 8 h; 100% = twice DMSO control signal; activation, % at 9 µM; actives 1.7% (n = 300,000); AID 504408;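 active means mean replicate activation of at least 50% with a set share of replicates each reaching 50%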
Lipid droplet: modulators of hepatic lipid droplet formation. AML12 mouse hepatocytes, oleate lipid droplets, BODIPY imaging. inhibition, % at 6.5 µM. actives 0.4% (n = 240,000). AID 1656;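 active means lipid droplet intensity inhibited by at least 50%, with more than 500 cells counted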
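Test system: AML12 mouse liver cells; schedule: overnight exposure; technique: high-content imaging of BODIPY-stained droplets and DAPI nuclei; read-out: % inhibition of corrected integrated BODIPY droplet signal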
PHOSPHO1 inh: inhibitors of human PHOSPHO1 phosphatase; Q8TCT1; recombinant PHOSPHO1, absorbance phosphatase assay; inhibition, % at 13.3 µM; actives 1.1% (n = 290,000); in the data active means inhibition above about 60%
Target sequence (Q8TCT1 whole entry, looked up): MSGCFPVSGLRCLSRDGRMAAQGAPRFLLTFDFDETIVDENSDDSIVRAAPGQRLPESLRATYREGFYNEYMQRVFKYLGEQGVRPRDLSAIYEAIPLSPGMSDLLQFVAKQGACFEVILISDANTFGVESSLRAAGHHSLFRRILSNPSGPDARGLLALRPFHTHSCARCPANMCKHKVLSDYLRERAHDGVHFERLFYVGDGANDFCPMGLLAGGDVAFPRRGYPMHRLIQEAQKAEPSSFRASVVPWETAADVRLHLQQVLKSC
CHT allo act: allosterically activates the human high affinity choline transporter. Q9GZV3. CHT-expressing cells, membrane potential dye, choline EC20; hits give high values; LV-AA mutant CHT in HEK293 cells. B-score at 10 µM. actives 0.49% (n = 310,000). AID 488977;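 active means initial fluorescence not abnormally high and integrated response B-score, plate-corrected, over 3 SD above library mean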
CHT inh: human CHT choline transport inhibition. CHT-expressing cells, membrane potential dye, choline response; hits give low values. B-score at 10 µM. actives 0.86% (n = 310,000). AID 488975;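 active means B-score over 3 SD under the library average, and starting fluorescence ratio not unusually high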;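 further: choline stimulus applied at its EC90 after an EC20 pre-addition; B-score computed on integrated fluorescence ratio after choline addition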
HSF1 inh: HSF1 inhibition. actives 0.77% (n = 300,000). AID 2098. activity change, negative = inhibition, % at 7.5 µM (by protocol). NIH3T3-HGL HSE-luciferase, MG132-induced, luminescence 8 h; hits give low values;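 active means more than half of replicate wells show activity change below -50%, luminescence cut by over half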;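 further: luciferase reports HSF-1 transcriptional activity via heat shock element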
Each line names hits and unclear results; the compound was inactive in the other large screens. An excerpt weighted towards active compounds, which were near 4.9% of everything screened.

NNC(=O)CCCNc1ncc(C(F)(F)F)cc1Cl	none
Cn1cc(CN2CCc3ccccc3C2)c2ccccc21	none
Cn1ccnc1-c1nnn(-c2ccc(Cl)c(Cl)c2)n1	none (no result: Lipid droplet, PHOSPHO1 inh)
CCOC(=O)N1CCN(C2=Nc3cccc4cccc2c34)CC1	CHT inh -7.1 (no result: Lipid droplet)
Cc1ccccc1NS(=O)(=O)c1ccc2c(c1)n(C)c(=O)n2C	none
Cc1cc(NC(=O)CN2C(=O)NC(C)(c3ccccc3)C2=O)no1 (stereo not given)	none
CC(=O)n1c2c(c3ccccc31)OC(N)=C(C#N)C2c1cccc(Cl)c1Cl (stereo not given)	HSF1 activator 74
O=C(CCn1nc(-c2ccc(F)cc2)ccc1=O)NCc1ccccc1	none
Clc1ccc(-c2nnc(SCc3nc4ccccc4[nH]3)o2)c(Cl)c1	HSF1 activator 75.3
COc1cccc(/C=N/NC(=O)c2cc3cc([N+](=O)[O-])ccc3s2)c1O	PHOSPHO1 inh 83.2
CSc1ccc(/C=N/NC(=O)c2sccc2C)cc1	HSF1 activator 61.6
COc1ccccc1C(CCN(Cc1cccs1)C(C)=O)c1ccco1 (stereo not given)	none (no result: Lipid droplet)
O=C(Nc1cccc(Cl)c1N1CCCCC1)c1ccc2c(c1)OCCO2	none
CC(OC(=O)Cc1ccsc1)C(=O)Nc1ccc(Cl)cn1 (stereo not given)	none (no result: Lipid droplet, PHOSPHO1 inh)
Cn1c2c(c(=O)n(C)c1=O)C(NS(=O)(=O)c1ccc(Cl)cc1)(C(F)(F)F)C(=O)N2 (stereo not given)	none
COc1ccc(-c2nc(CN3CCC(C(=O)NC4CC4)CC3)c(C)o2)cc1OC	none
CC1(c2ccccc2)NC(=S)N2C1NC(=S)N2c1ccccc1 (stereo not given)	PHOSPHO1 inh 61
Cc1ccccc1NC(=S)C1=C(O)c2sccc2N(C)S1(=O)=O	HSF1 activator 58, PHOSPHO1 inh 92
O=C(CCl)NC(Cc1ccccc1)c1ccccc1 (stereo not given)	HSF1 inh -85
FC(F)(F)c1cccc(NC(=S)NCC(c2cccnc2)N2CCOCC2)c1 (stereo not given)	none
CCOc1ccc(-c2nc(=S)[nH][nH]2)cc1	PHOSPHO1 inh 100 (no result: Lipid droplet)
COc1ccc(/C=C/C(=O)C23CC4CC(CC(C4)C2)C3)cc1CN1CCOCC1	HSF1 activator 122
O=C(N/N=C/C(Cl)=C/c1ccccc1)c1ccco1	HSF1 activator 54
O=C(CCSc1ccc(Cl)cc1)NCc1ccncc1	none
CCOc1cc(/C=C2/C(=N)N3C(=NC2=O)SN=C3S(C)(=O)=O)ccc1OS(=O)(=O)c1ccccc1	CHT inh -5.55
CCc1ccccc1NC(=O)COc1ccc2c(c1)OCO2	none
Cc1ccc(C(=O)COC(=O)CN2C(=O)C3CC=CCC3C2=O)cc1[N+](=O)[O-] (stereo not given)	none
CSc1ccc(C2Nc3cccc4cccc(c34)N2)cc1	none
Cc1cc(/C([O-])=C(/C(=S)Nc2ccccc2)[n+]2ccccc2)c(C)n1-c1ccccc1	HSF1 inh -60.6
CCN(CC)S(=O)(=O)c1ccc(N2CCN(S(=O)(=O)c3ccccc3)CC2)nc1	none (no result: CHT allo act, CHT inh)
CCOC(=O)c1c(C)[nH]c(N=Nc2ccc(C)cc2C)c1C	PHOSPHO1 inh 65 (no result: Lipid droplet)
CCCCNC(=O)c1nnn(-c2ccccc2)c1N	none
O=C(Nc1ccccc1C(=O)N1CCOCC1)C1CC(=O)N(c2ccc(F)cc2)C1 (stereo not given)	none
O=C(c1nnsc1S(=O)(=O)c1ccc(Cl)cc1)N1CCOCC1	HSF1 inh -80 (no result: CHT allo act, CHT inh)
Oc1ccc2ccccc2c1CN1CCN(c2ccccc2)CC1	HSF1 activator 375
CCOc1ccc(NC(=O)c2cc3ccccc3cc2OC)cc1	HSF1 activator 74.7
c1ccc(-c2nc(Sc3ncnc4c3cnn4-c3ccccc3)n[nH]2)cc1	PHOSPHO1 inh 87 (no result: Lipid droplet)
O=C(c1ccco1)N1CCN(c2nc(C3CC3)nc3c2nnn3Cc2ccccc2Cl)CC1	none
CCOC(=O)C1CCN(C(=O)Nc2ccc3nc(C)c(C)nc3c2)CC1	none
Cc1ccc(O)c(-c2cc(-c3ccccc3[N+](=O)[O-])[nH]n2)c1	HSF1 activator 59
NC(=O)c1cc(C(=O)c2ccc(Cl)cc2Cl)c[nH]1	PHOSPHO1 inh 64
COc1ccccc1/C=C1\SC(=S)N(CCC(=O)Nc2cc(C)on2)C1=O	none
